From ChEMBL document CHEMBL3580629, “Diterpenoids and Triterpenoids from the Resin of Bursera microphylla and Their Cytotoxic Activity” (J Nat Prod, 2015)

What was measured:
Type in all cases: functional, cell-based
RAW264.7 = experiment: Cytotoxic activity against mouse RAW264.7 cells assessed as reduction in cell viability incubated for 48 hrs by MTT assay
Summary of the method: (§1)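 Cells seeded at 1 × 10^4 per well and left 24 h at 37 °C, 5% CO2 to attach, then given test substances at 200 to 0.05 μM for 48 h. Substances were dissolved in DMSO and diluted in medium (0.06–2.0% DMSO in cultures). MTT (5 mg/mL stock) was added for the final 4 h, and formazan was dissolved in acidic isopropanol. Absorbance was read at 570/650 nm against vehicle (100%). IC50 came from nonlinear regression of log-normalized data, six doses in triplicate, at least three experiments.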

[1] = Cytotoxic activity against mouse M12.C3.F6 cells assessed as reduction in cell viability incubated for 48 hrs by MTT assay; summary of the method: as §1
HeLa = experiment: Cytotoxic activity against human HeLa cells assessed as reduction in cell viability incubated for 48 hrs by MTT assay; summary of the method: as §1
PC-3 = experiment: Cytotoxic activity against human PC3 cells assessed as reduction in cell viability incubated for 48 hrs by MTT assay; summary of the method: as §1
A549 = experiment: Cytotoxic activity against human A549 cells assessed as reduction in cell viability incubated for 48 hrs by MTT assay; summary of the method: as §1
[2] = Mus musculus, RAW264.7, 48 h, read-out: IC50

Structure (SMILES)	IC50 (RAW264.7; [2]) [nM]	IC50 ([1]; Mus musculus, 48 h, read-out: IC50) [nM]	IC50 (RAW264.7; raw264.7)	IC50 (HeLa)	IC50 [1]	IC50 (PC-3; pc-3)	IC50 (A549)	IC50 (PC-3; Homo sapiens, PC-3, 48 h, read-out: IC50) [nM]
COc1cc(C[C@@H]2COC[C@H]2Cc2ccc3c(c2)OCO3)cc(OC)c1OC	400							
COc1cc(C[C@@H](COC(C)=O)[C@H](COC(C)=O)Cc2ccc3c(c2)OCO3)cc(OC)c1OC	200	2500						
CC(C)=CCC/C(C)=C/C/C=C(\C)[C@H]1CCC2[C@@]3(C)CCC(=O)C(C)(C)C3CC[C@]21C (stereo partly specified)			Not Active	Not Active	Not Active	Not Active	Not Active	
COc1cccc2c1C(=O)c1c(O)c3c(c(O)c1C2=O)C[C@@](O)(C(=O)CO)C[C@@H]3O[C@H]1C[C@H](N)[C@H](O)[C@H](C)O1 [DOXORUBICIN]	630							3180
CC(=O)O[C@@]1(C(C)C)C/C=C(\C)CC[C@@H]2O[C@@]2(C)CC/C=C(\C)CC1 (relative stereo)			Not Active	Not Active	Not Active	Not Active	Not Active	
CC(C)=CCC/C(C)=C/C/C=C(\C)[C@H]1CCC2[C@@]3(C)CC[C@H](O)C(C)(C)C3CC[C@]21C (stereo partly specified)			Not Active	Not Active	Not Active	Not Active	Not Active	
CC(=O)OC[C@H](Cc1ccc2c(c1)OCO2)[C@H](COC(C)=O)Cc1ccc2c(c1)OCO2	9800							
